Assay results taken from ChEMBL document CHEMBL1132294, “Derivatives of the new ring system indolo[1,2-c]benzo[1,2,3]triazine with potent antitumor and antimicrobial activity” (J Med Chem, 1999).
Converted amounts (≈) assume the structure as drawn.

Assays:
HT-29 = experiment: Antitumor activity was evaluated against human colon adenocarcinoma cell line HT-29.; format: functional, cell-based
How it was run: (§1)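 Solid-tumour and KB lines: exponentially growing cells seeded at 5×10⁴ cells/mL, allowed to adhere 16 h, then serial drug dilutions added. Viability by MTT after 4 days. Growth expressed as % of untreated controls, 50% inhibitory concentration by linear regression. Untreated cells undergo at least three rounds of multiplication.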

Aspergillus fumigatus = experiment: Antimycotic activity against Aspergillus fumigatus was evaluated as compound minimum inhibitory concentration at which no macroscopic signs of fungal growth were detected.; format: functional
5637 = experiment: Antitumor activity was evaluated against human bladder carcinoma cell line 5637.; format: functional, cell-based; how it was run: as §1
Candida tropicalis = experiment: Antimycotic activity against Candida paratropicalis was evaluated. MIC was defined as compound concentration at which no macroscopic signs of fungal growth were detected.; format: functional
How it was run: (§2)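 Yeast inocula from 30 h Sabouraud dextrose broth cultures at 37 °C, diluted to 5×10³ cells/mL. Dermatophyte inocula from 5-day cultures, homogenized and diluted to 0.05 OD₅₉₀/mL. Inocula added to medium with serial dilutions, incubated at 37 °C, read visually at 2 days (yeast) or 3 days (dermatophytes). Mean of at least three experiments.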

[1] = test system: Mycobacterium tuberculosis; experiment: Antibacterial activity was evaluated against Mycobacterium tuberculosis (clinical isolate 1104); format: functional
How it was run: (§3)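 Broth microdilution in Middlebrook 7H9 with 0.5% glycerol and 10% OADC, containing serial concentrations of compound (diluted in medium from a DMSO solution). Plates were incubated 9 days at 37 °C, and viable bacteria were read by MTT. MIC is the mean of at least three separate experiments.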

Mycobacterium = experiment: Antibacterial activity was evaluated against MAC (Mycobacterium Avium Complex ); format: functional
How it was run: (§4)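 Mycobacterial suspension (turbidity of 1 McFarland standard, 10⁸ CFU/mL) added to Middlebrook 7H9 with 0.5% glycerol, 10% OADC and serial compound dilutions. Incubated at 37 °C, 1 day for M. smegmatis and M. fortuitum, 9 days for MAC. Viable mycobacteria counted by MTT. MIC given as mean of at least three separate experiments.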

CHO-K1 = experiment: Antitumor activity was evaluated against Chinese hamster ovary carcinoma cell line CHO-K1.; format: functional, cell-based; settings: Cricetulus griseus; how it was run: as §1
Candida albicans = experiment: Antimycotic activity against Candida albicans was evaluated as minimum inhibitory concentration of compound at which no macroscopic signs of fungal growth were detected; format: functional; how it was run: as §2
HeLa = experiment: Antitumor activity was evaluated against human cervix carcinoma cell line HeLa.; format: functional, cell-based; how it was run: as §1
WIL2-NS = experiment: Antitumor activity was evaluated against lymphoma cell line Wil2-NS (human splenic B lymphoblastoid cells).; format: functional, cell-based
How it was run: (§5)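 Exponentially growing leukemia/lymphoma cells resuspended at 1×10⁵ cells/mL in RPMI with serial drug dilutions. Viability by MTT after 4 days at 37 °C. Concentration giving 50% growth inhibition versus untreated controls found by linear regression. Mean of at least three experiments.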

ACHN = experiment: Antitumor activity was evaluated against human renal adenocarcinoma cell line ACHN.; format: functional, cell-based; how it was run: as §1
Cryptococcus neoformans = experiment: Antimycotic activity against Cryptococcus neoformans was evaluated. MIC was defined as compound concentration at which no macroscopic signs of fungal growth were detected.; format: functional; how it was run: as §2
CCRF-SB = experiment: Antitumor activity was evaluated against leukemia cell line CCRF-SB(human acute B lymphoblastic leukemia).; format: functional, cell-based; how it was run: as §5
Streptococcus = experiment: Antibacterial activity was evaluated against streptococcus.; format: functional
How it was run: (§6)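 Recent clinical isolates grown in nutrient broth, pH 7.2, inoculum 10³ bacterial cells/tube, with serial compound dilutions. […] Mean of at least three separate experiments.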

IMR-32 = experiment: Antitumor activity was evaluated against human neuroblastoma cell line IMR-32.; format: functional, cell-based; how it was run: as §1
MOLT-4 = experiment: Antitumor activity was evaluated against leukemia cell line MOLT-4(human acute T lymphoblastic leukemia); format: functional, cell-based; how it was run: as §5
Trichophyton benhamiae = experiment: Antimycotic activity against Trichophyton mentagrophytes was evaluated. MIC was defined as compound concentration at which no macroscopic signs of fungal growth were detected.; format: functional, Arthroderma benhamiae; how it was run: as §2
Staphylococcus = experiment: Antibacterial activity was evaluated against staphylococcus; format: functional; how it was run: as §6
L1210 = experiment: Antitumor activity was evaluated against leukemia cell line L1210 (mouse leukemia).; format: functional, cell-based; how it was run: as §5
[2] = test system: Mycolicibacterium smegmatis; experiment: Antibacterial activity was evaluated against Mycobacterium smegmatis; format: functional; how it was run: as §4
[3] = test system: Mycobacterium tuberculosis; experiment: Antibacterial activity was evaluated against Mycobacterium tuberculosis (ATCC); format: functional; how it was run: as §3
Shigella = experiment: Antibacterial activity was evaluated against shigella.; format: functional; how it was run: as §6
Candida parapsilosis = experiment: Antimycotic activity against Candida parapsilosis was evaluated. MIC was defined as compound concentration at which no macroscopic signs of fungal growth were detected.; format: functional; settings: Lodderomyces parapsilosis; how it was run: as §2
[4] = test system: Mycolicibacterium fortuitum; experiment: Antibacterial activity was evaluated against Mycobacterium fortuitum.; format: functional; how it was run: as §4
MT4 = experiment: Antitumor activity was evaluated against leukemia cell line MT-4(human CD4+ T cells expressing the TAT gene of HTLV-1).; format: functional, cell-based; how it was run: as §5
Salmonella = experiment: Antibacterial activity was evaluated against salmonella.; format: functional; how it was run: as §6
CCRF-CEM = experiment: Antitumor activity was evaluated against leukemia cell line CCRF-CEM(human acute T lymphoblastic leukemia).; format: functional, cell-based
How it was run: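 Exponentially growing leukemia/lymphoma cells resuspended at 1×10⁵ cells/mL in RPMI with serial drug dilutions. Viability by MTT after 4 days at 37 °C. Mean of at least three experiments.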

SMILES: O=Nc1c2ccccc2n2nnc3cc(Cl)ccc3c12
- IC50 (HT-29): 35000 nM
- MIC (Aspergillus fumigatus): 6.2 µM (≈ 1.75 µg/mL)
- IC50 5637: 2600 nM
- MIC (Candida tropicalis): 25 µM (≈ 7.07 µg/mL)
- MIC [1]: 5.9 µM (≈ 1.67 µg/mL)
- MIC (Mycobacterium): 0.6 µM (≈ 0.17 µg/mL)
- IC50 (CHO-K1): 9300 nM
- MIC (Candida albicans): 12 µM (≈ 3.39 µg/mL)
- IC50 (HeLa): 9200 nM
- IC50 (WIL2-NS): 800 nM
- IC50 (ACHN): 7600 nM
- MIC (Cryptococcus neoformans): 1.6 µM (≈ 0.452 µg/mL)
- IC50 (CCRF-SB): 2800 nM
- MIC (Streptococcus): 0.4 µM (≈ 0.113 µg/mL)
- IC50 (IMR-32): 2200 nM
- IC50 (MOLT-4): 1100 nM
- MIC (Trichophyton benhamiae): 50 µM (≈ 14.1 µg/mL)
- MIC (Staphylococcus): 0.4 µM (≈ 0.113 µg/mL)
- IC50 (L1210): 2400 nM
- MIC [2]: > 5 µM
- MIC [3]: 4.4 µM (≈ 1.24 µg/mL)
- MIC (Shigella): > 200 µM
- MIC (Candida parapsilosis): 3 µM (≈ 0.848 µg/mL)
- MIC [4]: > 5 µM
- IC50 (MT4): 900 nM
- MIC (Salmonella): > 200 µM
- IC50 (CCRF-CEM): 1800 nM
